Data taken from ChEMBL document CHEMBL1629415, “Biological evaluation of donor-acceptor aminonaphthoquinones as antitumor agents” (Eur J Med Chem, 2010).
Converted amounts (≈) assume the structure as drawn. The source made the active and inactive calls. No cut-off for these calls is given here.

test system: MCF7; assay: Cytotoxicity against human MCF7 cells after 48 hrs by MTT assay; type: functional, cell-based; details: MCF7, 48 h
Summary of the method: (§1)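 T24, DU145 and MCF7 grown in high-glucose DMEM with 10% fetal calf serum and penicillin/streptomycin. BALB/3T3 mouse fibroblasts grown in the same medium with 10% newborn calf serum. Cells seeded at 10 000/well for 24 h, then exposed 48 h at 37 C. MTT 0.5 mg/mL for 2 h, formazan dissolved in DMSO, read at 550 nm. EC50 is the concentration that lowers MTT reduction by 50% versus untreated control.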

Row | Structure (SMILES) | EC50 [mg/L]
1 | O=C1C(Cl)=C(Nc2ccc(O)cc2)C(=O)c2ccccc21 | 2.8 (≈ 9.34 µM)
2 | Cc1ccccc1NC1=C(Cl)C(=O)c2ccccc2C1=O | 4.9 (≈ 16.5 µM)
3 | COc1ccc(NC2=C(Cl)C(=O)c3ccccc3C2=O)cc1 | > 1000
4 | COc1ccc(NC2=CC(=O)c3ccccc3C2=O)cc1 | 3.7 (≈ 13.2 µM)
5 | COc1ccc(OC)c(NC2=C(Cl)C(=O)c3ccccc3C2=O)c1 | 4.6 (≈ 13.4 µM)
6 | Cc1ccccc1NC1=CC(=O)c2ccccc2C1=O | 0.8 (≈ 3.04 µM)
7 | CN(C1=C(Cl)C(=O)c2ccccc2C1=O)c1ccccc1 | 1.2 (≈ 4.03 µM)
8 | O=C1C=C(Nc2ccc(O)cc2)C(=O)c2ccccc21 | 0.8 (≈ 3.02 µM)
9 | O=C1C(Cl)=C(Nc2ccccc2)C(=O)c2ccccc21 | 6.3 (≈ 22.2 µM)
10 | O=C1C=C(Nc2ccccc2)C(=O)c2ccccc21 | 2.6 (≈ 10.4 µM)
11 | COc1ccc(OC)c(NC2=CC(=O)c3ccccc3C2=O)c1 | 1.2 (≈ 3.88 µM)
12 | CN(C1=CC(=O)c2ccccc2C1=O)c1ccccc1 | 7.8 (≈ 29.6 µM)

test system: T-24; assay: Anticancer activity against human T24 cells assessed as decreased in intracellular ATP level after 6 hrs by ATPlite assay; type: functional, cell-based; details: not given
Summary of the method: (§2)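 T24 cells in high-glucose DMEM with 10% FCS were exposed 6 h at 37 C to compound over a 1–100 range, alongside untreated controls. Intracellular ATP was measured by ATPlite luminescence kit. Groups were compared by one-way ANOVA with Bonferroni test.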

Row | Structure (SMILES) | Activity
13 | COc1ccc(NC2=CC(=O)c3ccccc3C2=O)cc1 | Dose-dependent effect
14 | O=C1C=C(Nc2ccc(O)cc2)C(=O)c2ccccc21 | Dose-dependent effect

test system: T-24; assay: Anticancer activity against human T24 cells assessed as decreased in intracellular ATP level at 100 ug/ml after 6 hrs by ATPlite assay; type: functional, cell-based; details: not given; summary of the method: as §2

Row | Structure (SMILES) | Activity
15 | COc1ccc(NC2=CC(=O)c3ccccc3C2=O)cc1 | Active
16 | O=C1C=C(Nc2ccc(O)cc2)C(=O)c2ccccc21 | Active

test system: T-24; assay: Induction of apoptosis in human T24 cells assessed as increase of caspase-3-mediated DEVDase activity at 100 ug/ml after 24 hrs; type: functional; details: not given
Summary of the method: (§3)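 T24 cells exposed 6 or 24 h at 37 C, washed twice in PBS, lysed and centrifuged. Supernatant incubated with DEVD-AFC substrate, cleavage followed kinetically at room temperature (ex 380 nm, em 500 nm). Activity given as U/mg protein, protein by Lowry method with BSA standard.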

Row | Structure (SMILES) | Activity [U/mg]
17 | COc1ccc(NC2=CC(=O)c3ccccc3C2=O)cc1 | 3.4
18 | O=C1C=C(Nc2ccc(O)cc2)C(=O)c2ccccc21 | 4

test system: T-24; assay: Induction of apoptosis in human T24 cells assessed as increase of caspase-3-mediated DEVDase activity at 1 ug/ml after 24 hrs; type: functional; details: not given; summary of the method: as §3

Row | Structure (SMILES) | Activity [U/mg]
19 | COc1ccc(NC2=CC(=O)c3ccccc3C2=O)cc1 | 5
20 | O=C1C=C(Nc2ccc(O)cc2)C(=O)c2ccccc21 | 5.1

test system: T-24; assay: Cytotoxicity against human T24 cells after 48 hrs by MTT assay; type: functional, cell-based; details: T-24, 48 h; summary of the method: as §1

Row | Structure (SMILES) | EC50 [mg/L]
21 | O=C1C(Cl)=C(Nc2ccc(O)cc2)C(=O)c2ccccc21 | 0.6 (≈ 2 µM)
22 | Cc1ccccc1NC1=C(Cl)C(=O)c2ccccc2C1=O | 9.3 (≈ 31.2 µM)
23 | COc1ccc(NC2=C(Cl)C(=O)c3ccccc3C2=O)cc1 | 438 (≈ 1390 µM)
24 | COc1ccc(NC2=CC(=O)c3ccccc3C2=O)cc1 | 8.1 (≈ 29 µM)
25 | COc1ccc(OC)c(NC2=C(Cl)C(=O)c3ccccc3C2=O)c1 | 2.4 (≈ 6.98 µM)
26 | Cc1ccccc1NC1=CC(=O)c2ccccc2C1=O | 7.7 (≈ 29.2 µM)
27 | CN(C1=C(Cl)C(=O)c2ccccc2C1=O)c1ccccc1 | 6 (≈ 20.2 µM)
28 | O=C1C=C(Nc2ccc(O)cc2)C(=O)c2ccccc21 | 2.3 (≈ 8.67 µM)
29 | O=C1C(Cl)=C(Nc2ccccc2)C(=O)c2ccccc21 | 14.8 (≈ 52.2 µM)
30 | O=C1C=C(Nc2ccccc2)C(=O)c2ccccc21 | 1.2 (≈ 4.81 µM)
31 | COc1ccc(OC)c(NC2=CC(=O)c3ccccc3C2=O)c1 | 10.9 (≈ 35.2 µM)
32 | CN(C1=CC(=O)c2ccccc2C1=O)c1ccccc1 | 8.4 (≈ 31.9 µM)

test system: not listed separately; assay: Lipophilicity, log P of the compound; type: physicochemical; details: octanol/water

Row | Structure (SMILES) | logP
33 | O=C1C(Cl)=C(Nc2ccccc2)C(=O)c2ccccc21 | 1.59

same assay, conditions: octanol/water; read-out: logP

Row | Structure (SMILES) | logP
34 | O=C1C(Cl)=C(Nc2ccc(O)cc2)C(=O)c2ccccc21 | 1.2
35 | Cc1ccccc1NC1=C(Cl)C(=O)c2ccccc2C1=O | 2.08
36 | COc1ccc(NC2=C(Cl)C(=O)c3ccccc3C2=O)cc1 | 1.46
37 | COc1ccc(NC2=CC(=O)c3ccccc3C2=O)cc1 | 1.43
38 | COc1ccc(OC)c(NC2=C(Cl)C(=O)c3ccccc3C2=O)c1 | 1.34
39 | Cc1ccccc1NC1=CC(=O)c2ccccc2C1=O | 2.04
40 | CN(C1=C(Cl)C(=O)c2ccccc2C1=O)c1ccccc1 | 2.38
41 | O=C1C=C(Nc2ccc(O)cc2)C(=O)c2ccccc21 | 1.16
42 | O=C1C=C(Nc2ccccc2)C(=O)c2ccccc21 | 1.55
43 | COc1ccc(OC)c(NC2=CC(=O)c3ccccc3C2=O)c1 | 1.3
44 | CN(C1=CC(=O)c2ccccc2C1=O)c1ccccc1 | 2.34

test system: T-24; assay: Induction of apoptosis in human T24 cells assessed as increase of caspase-3-mediated DEVDase activity at 5 ug/ml after 4 hrs; type: functional; details: in the assay text read “5 uM” for “5 ug/ml”
Summary of the method: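 Positive-control arm: T24 cells exposed to sanguinarine for 4 h. Lysate supernatant then assayed for DEVD-AFC cleavage kinetically at room temperature (ex 380/em 500 nm), expressed as U/mg protein.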

Row | Structure (SMILES) | Activity [U/mg]
45 | C[n+]1cc2c3c(ccc2c2ccc4cc5c(cc4c21)OCO5)OCO3 [SANGUINARIUM] | 639.2

test system: T-24; assay: Induction of apoptosis in human T24 cells assessed as increase of caspase-3-mediated DEVDase activity at 100 ug/ml after 6 hrs; type: functional; details: not given; summary of the method: as §3

Row | Structure (SMILES) | Activity [U/mg]
46 | COc1ccc(NC2=CC(=O)c3ccccc3C2=O)cc1 | 3.4
47 | O=C1C=C(Nc2ccc(O)cc2)C(=O)c2ccccc21 | 3

test system: T-24; assay: Induction of apoptosis in human T24 cells assessed as increase of caspase-3-mediated DEVDase activity at 10 ug/ml after 24 hrs; type: functional; details: not given; summary of the method: as §3

Row | Structure (SMILES) | Activity [U/mg]
48 | COc1ccc(NC2=CC(=O)c3ccccc3C2=O)cc1 | 4.5
49 | O=C1C=C(Nc2ccc(O)cc2)C(=O)c2ccccc21 | 4.9

test system: DU-145; assay: Cytotoxicity against human DU145 cells after 48 hrs by MTT assay; type: functional, cell-based; details: DU-145, 48 h; summary of the method: as §1

Row | Structure (SMILES) | EC50 [mg/L]
50 | O=C1C(Cl)=C(Nc2ccc(O)cc2)C(=O)c2ccccc21 | 1.9 (≈ 6.34 µM)
51 | Cc1ccccc1NC1=C(Cl)C(=O)c2ccccc2C1=O | 25.8 (≈ 86.7 µM)
52 | COc1ccc(NC2=C(Cl)C(=O)c3ccccc3C2=O)cc1 | > 1000
53 | COc1ccc(NC2=CC(=O)c3ccccc3C2=O)cc1 | 7.6 (≈ 27.2 µM)
54 | COc1ccc(OC)c(NC2=C(Cl)C(=O)c3ccccc3C2=O)c1 | 6 (≈ 17.5 µM)
55 | Cc1ccccc1NC1=CC(=O)c2ccccc2C1=O | 7.7 (≈ 29.2 µM)
56 | CN(C1=C(Cl)C(=O)c2ccccc2C1=O)c1ccccc1 | 6.7 (≈ 22.5 µM)
57 | O=C1C=C(Nc2ccc(O)cc2)C(=O)c2ccccc21 | 0.9 (≈ 3.39 µM)
58 | O=C1C(Cl)=C(Nc2ccccc2)C(=O)c2ccccc21 | 66.8 (≈ 235 µM)
59 | O=C1C=C(Nc2ccccc2)C(=O)c2ccccc21 | 4 (≈ 16 µM)
60 | COc1ccc(OC)c(NC2=CC(=O)c3ccccc3C2=O)c1 | 35.2 (≈ 114 µM)
61 | CN(C1=CC(=O)c2ccccc2C1=O)c1ccccc1 | 20.9 (≈ 79.4 µM)

test system: T-24; assay: Induction of apoptosis in human T24 cells assessed as increase of caspase-3-mediated DEVDase activity at 1 ug/ml after 6 hrs; type: functional; details: not given; summary of the method: as §3

Row | Structure (SMILES) | Activity [U/mg]
62 | COc1ccc(NC2=CC(=O)c3ccccc3C2=O)cc1 | 5.9
63 | O=C1C=C(Nc2ccc(O)cc2)C(=O)c2ccccc21 | 6

test system: T-24; assay: Induction of apoptosis in human T24 cells assessed as increase of caspase-3-mediated DEVDase activity at 10 ug/ml after 6 hrs; type: functional; details: not given; summary of the method: as §3

Row | Structure (SMILES) | Activity [U/mg]
64 | COc1ccc(NC2=CC(=O)c3ccccc3C2=O)cc1 | 5
65 | O=C1C=C(Nc2ccc(O)cc2)C(=O)c2ccccc21 | 2.7

test system: BALB/3T3; assay: Cytotoxicity against mouse BALB/3T3 cells after 48 hrs by MTT assay; type: cell-based; details: BALB/3T3, 48 h; summary of the method: as §1

Row | Structure (SMILES) | EC50 [mg/L]
66 | O=C1C(Cl)=C(Nc2ccc(O)cc2)C(=O)c2ccccc21 | 0.6 (≈ 2 µM)
67 | Cc1ccccc1NC1=C(Cl)C(=O)c2ccccc2C1=O | 3.2 (≈ 10.7 µM)
68 | COc1ccc(NC2=C(Cl)C(=O)c3ccccc3C2=O)cc1 | 13.7 (≈ 43.7 µM)
69 | COc1ccc(NC2=CC(=O)c3ccccc3C2=O)cc1 | 35.7 (≈ 128 µM)
70 | COc1ccc(OC)c(NC2=C(Cl)C(=O)c3ccccc3C2=O)c1 | 0.7 (≈ 2.04 µM)
71 | Cc1ccccc1NC1=CC(=O)c2ccccc2C1=O | 6.2 (≈ 23.5 µM)
72 | CN(C1=C(Cl)C(=O)c2ccccc2C1=O)c1ccccc1 | 0.8 (≈ 2.69 µM)
73 | O=C1C=C(Nc2ccc(O)cc2)C(=O)c2ccccc21 | 6 (≈ 22.6 µM)
74 | O=C1C(Cl)=C(Nc2ccccc2)C(=O)c2ccccc21 | 9.1 (≈ 32.1 µM)
75 | O=C1C=C(Nc2ccccc2)C(=O)c2ccccc21 | 0.2 (≈ 0.802 µM)
76 | COc1ccc(OC)c(NC2=CC(=O)c3ccccc3C2=O)c1 | 11.5 (≈ 37.2 µM)
77 | CN(C1=CC(=O)c2ccccc2C1=O)c1ccccc1 | 43.3 (≈ 164 µM)

test system: T-24; assay: Anticancer activity against human T24 cells assessed as inhibition of cell proliferation at 10 ug/ml after 10 days using crystal violet staining by clonogenic assay; type: functional; details: not given
Summary of the method: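 T24 cells (500) seeded at single-cell density and left to adhere overnight. Compound exposure 24 h, then washed with warm PBS and regrown 10 days in fresh medium. Colonies stained with crystal violet to score clonogenic survival.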

Row | Structure (SMILES) | Activity
78 | O=C1C=C(Nc2ccc(O)cc2)C(=O)c2ccccc21 | Active

same assay, conditions: T-24, 240 h

Row | Structure (SMILES) | inhibition at 10 µg/mL [%]
79 | COc1ccc(NC2=CC(=O)c3ccccc3C2=O)cc1 | 75
